≈ marks a conversion by molar mass, not a printed value. Calls of active or inactive are those of the source. The calls are words filed in the database; no cut-off is given here. *1 amine or outer side, *2 acyl side, *3 side chain or, on linkers, in order; H or OH if unused. Where a SMILES comes first, the peptide text is derived from it. [ ]: non-standard residue; d: D form. The star is where a group is joined. X2 = C/C(=N\OCC(=O)*)c1ccc(NC(=O)c2cc(Br)ccc2O)cc1; X1 = C/C(=N\OCC(=O)[*:2])c1ccc(N[*:1])cc1; Palmitoyl = CCCCCCCCCCCCCCCC(=O)*; X3 = O=C(c1cc(Cl)ccc1O)*
What was measured:
[1] = system: Mycobacterium tuberculosis; assay: Antimycobacterial activity against Mycobacterium tuberculosis H37Rv ATCC 27294 assessed as reduction in bacterial growth after 28 days by serial dilution method; format: functional; settings: H37Rv ATCC 27294, 672 h, time 28 day
Procedure, shortened: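 Broth MIC in Sula semisynthetic medium, pH 6.5; 4-week incubation, with 21-day values […] where indicated. Drug-free inoculated bacteria served as growth control. MIC also expressed as drug content (µg/mL) = MIC (µM) × average SAL molar mass × number of SAL per conjugate / 1000.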

[2] = system: Mycobacteroides abscessus; assay: Antimycobacterial activity against Mycobacterium abscessus ATCC 19977 assessed as reduction in bacterial growth after 7 days by serial dilution method; format: functional; settings: ATCC 19977, 168 h, time 7 day
Procedure, shortened: (§1)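 MIC determined in Sula semisynthetic medium, pH 6.5, 1 week incubation. Growth inhibition confirmed by plating on Löwenstein-Jensen solid medium and counting CFU. Bacteria inoculated without drug served as growth control.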

[3] = system: MONO-MAC-6; assay: Cytostatic activity against human MONO-MAC-6 cells assessed as reduction in cell viability incubated for 24 hrs by MTT assay; format: functional, cell-based; settings: MONO-MAC-6, 24 h
Procedure, shortened: (§2)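 MTT viability assay after 24 h exposure of MonoMac6 human monocytic cells or HepG2 human hepatocellular carcinoma cells. Top concentration 200 μM. IC50 taken from dose-response curves as the concentration reducing viability to 50% of maximal.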

[4] = system: HepG2; assay: Cytostatic activity against human HepG2 cells assessed as reduction in cell viability incubated for 24 hrs by MTT assay; format: functional, cell-based; settings: HepG2, 24 h; procedure, shortened: as §2
[5] = Selectivity index, ratio of IC50 for cytostatic activity against human MONO-MAC-6 cells to MIC for antimycobacterial activity against Mycobacterium tuberculosis H37Rv ATCC 27294; format: toxicity, cell-based; settings: read-out: Selectivity Index
Procedure, shortened: (§3)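 MTT assay on MonoMac6 or HepG2 cells after 24 h exposure, top concentration 200 µM. SI = IC50 (µM)/MIC (µM) against H37Rv from the 4-week Sula medium assay.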

[6] = Selectivity index, ratio of IC50 for cytostatic activity against human HepG2 cells to MIC for antimycobacterial activity against Mycobacterium tuberculosis H37Rv ATCC 27294; format: toxicity, cell-based; settings: read-out: Selectivity Index; procedure, shortened: as §3
[7] = system: Mycobacterium tuberculosis; assay: Antimycobacterial activity against Mycobacterium tuberculosis H37Rv ATCC 27294 assessed as reduction in colony forming unit after 28 days by serial dilution method; format: functional, organism-based; settings: time 28.0 day
Procedure, shortened: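 After the 4-week MIC incubation in Sula semisynthetic medium (pH 6.5), growth inhibition confirmed by plating on Löwenstein-Jensen solid medium and counting colony forming units.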

[8] = system: Mycobacteroides abscessus; assay: Antimycobacterial activity against Mycobacterium abscessus ATCC 19977 assessed as reduction in colony forming unit after 7 days by serial dilution method; format: functional, organism-based; settings: time 7.0 day; procedure, shortened: as §1
[9] = system: Mycobacterium tuberculosis; assay: […] antimycobacterial activity against Mycobacterium tuberculosis H37Rv ATCC 27294 infected in human MONO-MAC-6 cells assessed as reduction in colony forming unit at 125 uM for 6 days by colony counting based analysis; format: functional, organism-based; settings: time 6.0 day
Procedure, shortened: (§4)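 MonoMac6 monolayers infected with H37Rv, then treated with compound at 125 or 250 µM for 3 days. Treatment repeated with fresh compound solution for another 3 days. Intracellular bacteria quantified as CFU against untreated infected cells.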

[10] = system: Mycobacterium tuberculosis; assay: […] antimycobacterial activity against Mycobacterium tuberculosis H37Rv ATCC 27294 infected in human MONO-MAC-6 cells assessed as reduction in colony forming unit at 250 uM for 6 days by colony counting based analysis; format: functional, organism-based; settings: time 6.0 day; procedure, shortened: as §4

O=C(Nc1ccc(Cl)c(Cl)c1)c1cc(Cl)ccc1O
MIC [1]: 1.6 µM (≈ 0.507 µg/mL)
MIC [2]: 3.2 µM (≈ 1.01 µg/mL)
IC50 [3]: 3.8 µM
IC50 [4]: 2.4 µM
selectivity ratio [5]: 2.4
selectivity ratio [6]: 1.5

O=C(Nc1ccc(C(F)(F)F)cc1)c1cc(Cl)ccc1O
MIC [1]: 1.6 µM (≈ 0.505 µg/mL)
MIC [2]: 3.2 µM (≈ 1.01 µg/mL)
IC50 [3]: 2.2 µM
IC50 [4]: 5.8 µM

O=C(Nc1ccc(C(F)(F)F)cc1)c1cc(Br)ccc1O
MIC [1]: 1.4 µM (≈ 0.504 µg/mL)
MIC [2]: 13.9 µM (≈ 5.01 µg/mL)
IC50 [3]: 2 µM
IC50 [4]: 5.5 µM
selectivity ratio [5]: 1.4
selectivity ratio [6]: 3.9

CC(=O)c1ccc(NC(=O)c2cc(Cl)ccc2O)cc1
MIC [1]: 8.6 µM (≈ 2.49 µg/mL)
MIC [2]: 34.5 µM (≈ 10 µg/mL)
Activity [7]: Active
Activity [8]: Active
IC50 [3]: 16.1 µM
IC50 [4]: 7.9 µM
selectivity ratio [5]: 1.9
selectivity ratio [6]: 0.9

O=C(Nc1ccc(Cl)c(Cl)c1)c1cc(Br)ccc1O
MIC [1]: 1.4 µM (≈ 0.505 µg/mL)
MIC [2]: 7 µM (≈ 2.53 µg/mL)
IC50 [3]: 1.4 µM
IC50 [4]: 4.1 µM
selectivity ratio [5]: 1
selectivity ratio [6]: 2.9

C/C(=N\OCC(=O)NCC(=O)N[C@@H](Cc1ccccc1)C(=O)N[C@@H](CC(C)C)C(=O)NCC(=O)N[C@H](C(=O)N[C@@H](CCCCN)C(=O)N1CCC[C@H]1C(=O)N1CCC[C@H]1C(=O)N[C@@H](CCCNC(=N)N)C(=O)O)[C@@H](C)O)c1ccc(NC(=O)c2cc(Br)ccc2O)cc1 [listing 1 of 2 here]
IC50 [3]: > 200 µM
IC50 [4]: 156 µM
selectivity ratio [5]: > 6.8
selectivity ratio [6]: 5.3

C/C(=N\OCC(=O)NCC(=O)N[C@@H](Cc1ccccc1)C(=O)N[C@@H](CC(C)C)C(=O)NCC(=O)N[C@H](C(=O)N[C@@H](CCCCN)C(=O)N1CCC[C@H]1C(=O)N1CCC[C@H]1C(=O)N[C@@H](CCCNC(=N)N)C(=O)O)[C@@H](C)O)c1ccc(NC(=O)c2cc(Br)ccc2O)cc1 [listing 2 of 2 here]
MIC [1]: 29.4 µM (≈ 40 µg/mL)
MIC [2]: 147 µM (≈ 200 µg/mL)

C/C(=N\OCC(=O)N[C@H](C(=O)N[C@@H](CCCCN)C(=O)N1CCC[C@H]1C(=O)N1CCC[C@H]1C(=O)N[C@@H](CCCNC(=N)N)C(=O)O)[C@@H](C)O)c1ccc(NC(=O)c2cc(Br)ccc2O)cc1
MIC [1]: 20.3 µM (≈ 20 µg/mL)
MIC [2]: 203 µM (≈ 200 µg/mL)

O=Cc1ccc(O)c(C(=O)Nc2ccc(C(F)(F)F)cc2)c1
MIC [1]: 25.9 µM (≈ 8.01 µg/mL)
MIC [2]: 129 µM (≈ 40 µg/mL)
Activity [7]: Active
Activity [8]: Active
IC50 [3]: 21.5 µM
IC50 [4]: 17.6 µM
selectivity ratio [5]: 0.8
selectivity ratio [6]: 0.7

C/C(=N\OCC(=O)NCC(=O)N[C@@H](Cc1ccccc1)C(=O)N[C@@H](CC(C)C)C(=O)NCC(=O)N[C@H](C(=O)N[C@@H](CCCCN)C(=O)N1CCC[C@H]1C(=O)N[C@@H](CCCCN)C(=O)NCC(=O)N[C@H](C(=O)N[C@@H](CCCCN)C(=O)N1CCC[C@H]1C(=O)N[C@@H](CCCCN)C(=O)NCC(=O)N[C@H](C(=O)N[C@@H](CCCCN)C(=O)N1CCC[C@H]1C(=O)N[C@@H](CCCCN)C(=O)NCC(=O)N[C@H](C(=O)N[C@@H](CCCCN)C(=O)N1CCC[C@H]1C(=O)N[C@@H](CCCCN)C(=O)NCC(N)=O)[C@@H](C)O)[C@@H](C)O)[C@@H](C)O)[C@@H](C)O)c1ccc(NC(=O)c2cc(Br)ccc2O)cc1
MIC [1]: 142 µM (≈ 400 µg/mL)
MIC [2]: 70.7 µM (≈ 200 µg/mL)

C/C(=N\OCC(=O)NCC(=O)N[C@@H](Cc1ccccc1)C(=O)N[C@@H](CC(C)C)C(=O)NCC(=O)N[C@H](C(=O)N[C@@H](CCCCN)C(=O)N1CCC[C@H]1C(=O)N[C@@H](CCCNC(=N)N)C(=O)O)[C@@H](C)O)c1ccc(NC(=O)c2cc(Br)ccc2O)cc1 [listing 1 of 2 here]
IC50 [3]: > 200 µM
IC50 [4]: 113 µM
selectivity ratio [5]: > 6.3
selectivity ratio [6]: 3.6

C/C(=N\OCC(=O)NCC(=O)N[C@@H](Cc1ccccc1)C(=O)N[C@@H](CC(C)C)C(=O)NCC(=O)N[C@H](C(=O)N[C@@H](CCCCN)C(=O)N1CCC[C@H]1C(=O)N[C@@H](CCCNC(=N)N)C(=O)O)[C@@H](C)O)c1ccc(NC(=O)c2cc(Br)ccc2O)cc1 [listing 2 of 2 here]
MIC [1]: 31.6 µM (≈ 40 µg/mL)
MIC [2]: 158 µM (≈ 200 µg/mL)

C/C(=N\OCC(=O)NCC(=O)N[C@@H](Cc1ccccc1)C(=O)N[C@@H](CC(C)C)C(=O)NCC(=O)N[C@H](C(=O)N[C@@H](CCCCN)C(=O)N1CCC[C@@H]1C(=O)N1CCC[C@H]1C(=O)N[C@H](CCCNC(=N)N)C(=O)O)[C@@H](C)O)c1ccc(NC(=O)c2cc(Br)ccc2O)cc1
Activity [7]: Active
Activity [8]: Active
Activity [9]: inactive
Activity [10]: Active

C/C(=N\OCC(=O)NCC(=O)N[C@@H](Cc1ccccc1)C(=O)N[C@@H](CC(C)C)C(=O)NCC(=O)N[C@H](C(=O)N[C@@H](CCCCN)C(=O)N1CCC[C@@H]1C(=O)N[C@H](CCCNC(=N)N)C(=O)O)[C@@H](C)O)c1ccc(NC(=O)c2cc(Br)ccc2O)cc1
Activity [7]: Active
Activity [8]: Active
Activity [9]: Active
Activity [10]: Active

C/C(=N\OCC(=O)N[C@H](C(=O)N[C@@H](CCCCN)C(=O)N1CCC[C@H]1C(=O)N1CCC[C@@H]1C(=O)N[C@H](CCCNC(=N)N)C(=O)O)[C@@H](C)O)c1ccc(NC(=O)c2cc(Br)ccc2O)cc1
Activity [7]: Active
Activity [8]: Active
Activity [9]: Active
Activity [10]: Active

C/C(=N\OCC(=O)NCCCC[C@H](NC(=O)[C@@H]1CCCN1C(=O)[C@H](CCCCN)NC(=O)[C@@H](NC(=O)CNC(=O)[C@H](CCCCNC(=O)CO/N=C(\C)c1ccc(NC(=O)c2cc(Br)ccc2O)cc1)NC(=O)[C@@H]1CCCN1C(=O)[C@H](CCCCN)NC(=O)[C@@H](NC(=O)[C@H](CCCNC(=N)N)NC(=O)[C@@H]1CCCN1C(=O)[C@H](CCCCN)NC(=O)[C@@H](N)[C@@H](C)O)[C@@H](C)O)[C@@H](C)O)C(=O)NCC(=O)O)c1ccc(NC(=O)c2cc(Br)ccc2O)cc1 (H-TKPRTKPK(X2)GTKPK(X2)G-OH)
MIC [1]: 34.8 µM (≈ 80.1 µg/mL)
MIC [2]: 86.9 µM (≈ 200 µg/mL)
Activity [7]: Active
Activity [8]: Active
IC50 [3]: 101 µM
IC50 [4]: 95.2 µM
selectivity ratio [5]: 2.9
selectivity ratio [6]: 2.7
Activity [9]: Active
Activity [10]: Active

CCCCCCCCCCCCCCCC(=O)NCCCC[C@H](NC(=O)[C@@H]1CCCN1C(=O)[C@H](CCCCN)NC(=O)[C@@H](NC(=O)CO/N=C(\C)c1ccc(NC(=O)c2cc(Cl)ccc2O)cc1)[C@@H](C)O)C(=O)NCC(=O)N[C@H](C(=O)N[C@@H](CCCCN)C(=O)N1CCC[C@H]1C(=O)N[C@@H](CCCCN)C(=O)NCC(=O)N[C@H](C(=O)N[C@@H](CCCCN)C(=O)N1CCC[C@H]1C(=O)N[C@@H](CCCCN)C(=O)NCC(=O)N[C@H](C(=O)N[C@@H](CCCCN)C(=O)N1CCC[C@H]1C(=O)N[C@@H](CCCCN)C(=O)NCC(N)=O)[C@@H](C)O)[C@@H](C)O)[C@@H](C)O (X3-[X1]TKPK(Palmitoyl)GTKPKGTKPKGTKPKG-NH2)
MIC [1]: 94.5 µM (≈ 250 µg/mL)
MIC [2]: 75.6 µM (≈ 200 µg/mL)
Activity [7]: Active
Activity [8]: Active
IC50 [3]: 16.8 µM
IC50 [4]: 42.9 µM
selectivity ratio [5]: 0.2
selectivity ratio [6]: 0.5
Activity [9]: Active
Activity [10]: Active

CCCCCCCCCC(=O)O [DECANOIC ACID]
IC50 [3]: > 200 µM

NNC(=O)c1ccncc1 [ISONIAZID]
MIC [1]: 1.17 µM (≈ 0.16 µg/mL)
MIC [2]: 292 µM (≈ 40 µg/mL)
Activity [7]: Active
Activity [8]: Active

CCCCCCCCCCCCCCCC(=O)O [PALMITIC ACID]
IC50 [3]: 178 µM
